This is an account of results in ChEMBL document CHEMBL4138193, “Novel indole and triazole based hybrid molecules exhibit potent anti-adipogenic and antidyslipidemic activity by activating Wnt3a/β-catenin pathway” (Eur J Med Chem, 2018).

For assay [1], the system named is 3T3-L1. In words: Anti-adipogenic activity in mouse differentiated 3T3L1 cells assessed as inhibition of adipogenesis at 20 uM after 20 mins by Oil Red O staining based assay. In kind it is functional. The method in brief:
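3T3-L1 preadipocytes given 20 µM compound with differentiation media. Oil red O stain (20 min) extracted, absorbance at 492 nm measured against MDI+ control, n=3, mean ± SD, Student t test.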

Assay [2] deals with 3T3-L1. The experiment in a line: Anti-adipogenic activity in mouse 3T3L1 cells assessed as inhibition of adipogenesis after 20 mins by Oil Red O staining based assay. In kind it is functional, cell-based. The settings on record: 3T3-L1, 20 min. The method in brief: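 3T3-L1 preadipocytes differentiated with compound at 0.1, 1, 3, 10, 30, 100 and 300 µM. Oil red O absorbance read at 492 nm, concentrations log-transformed and fitted by non-linear regression to give IC50. Two to three independent experiments, mean ± SEM.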

In assay [3] the test system is Syrian golden hamster. The experiment in a line: Induction of reverse cholestrol transport in high fat diet-induced dyslipidemia Syrian Golden hamster model assessed as decrease in CETP mRNA expression in liver at 100 mg/kg, po administered for 1 week by qRT-PCR analysis. The settings on record: Mesocricetus auratus. In kind it is functional, organism-based. A general note: Quantitative PCR measures a nucleic acid by following its amplification.

Assay [4] relates to Syrian golden hamster. The experiment in a line: Induction of reverse cholestrol transport in high fat diet-induced dyslipidemia Syrian Golden hamster model assessed as increase in LCAT mRNA expression in liver at 100 mg/kg, po administered for 1 week by qRT-PCR analysis. In kind it is functional, organism-based. The settings on record: Mesocricetus auratus.
Assay [5] relates to Syrian golden hamster. In words: Induction of reverse cholestrol transport in high fat diet-induced dyslipidemia Syrian Golden hamster model assessed as decrease in CYP7A1 mRNA expression in liver at 100 mg/kg, po administered for 1 week by qRT-PCR analysis. It is filed as functional, organism-based. The settings on record: Mesocricetus auratus.
The test system of assay [6] is Syrian golden hamster. In words: Induction of reverse cholestrol transport in high fat diet-induced dyslipidemia Syrian Golden hamster model assessed as increase in ABCA1 mRNA expression in eWAT at 100 mg/kg, po administered for 1 week by qRT-PCR analysis. In kind it is functional, organism-based. The settings on record: Mesocricetus auratus.
Assay [7] has as its system Syrian golden hamster. The experiment in a line: Induction of reverse cholestrol transport in high fat diet-induced dyslipidemia Syrian Golden hamster model assessed as increase in ABCG5 mRNA expression in eWAT at 100 mg/kg, po administered for 1 week by qRT-PCR analysis. In kind it is functional, organism-based. The settings on record: Mesocricetus auratus.
Assay [8] has as its system Syrian golden hamster. The experiment in a line: Induction of reverse cholestrol transport in high fat diet-induced dyslipidemia Syrian Golden hamster model assessed as increase in SCARB1 mRNA expression in liver at 100 mg/kg, po administered for 1 week by qRT-PCR analysis. In kind it is functional, organism-based. The settings on record: Mesocricetus auratus.
In assay [9] the test system is Syrian golden hamster. In words: Induction of reverse cholestrol transport in high fat diet-induced dyslipidemia Syrian Golden hamster model assessed as decrease in NPCL1 mRNA expression in liver at 100 mg/kg, po administered for 1 week by qRT-PCR analysis. The settings on record: Mesocricetus auratus. In kind it is functional, organism-based.
Assay [10] deals with Syrian golden hamster. In words: Induction of reverse cholestrol transport in high fat diet-induced dyslipidemia Syrian Golden hamster model assessed as increase in ABCG8 mRNA expression in eWAT at 100 mg/kg, po administered for 1 week by qRT-PCR analysis. The settings on record: Mesocricetus auratus. It is filed as functional, organism-based.

The structures appear in SMILES notation. Activity calls are given as the source filed them. The calls are words filed in the database; no cut-off is given here.

As for `Cc1ccc(S(=O)(=O)N(Cc2ccc(F)cc2)Cc2cccc(F)c2F)cc1`, the inhibition – broadly, the drop in the measured response relative to a control, in per cent – at 20 µM in the assay with 3T3-L1 [1] was -97.7%.
The same measure, in the same setting: in the case of `COc1cc(OC)c(Cn2cc(CN(Cc3cn(S(=O)(=O)c4ccc(C)cc4)c4ccccc34)S(=O)(=O)c3ccc(C)cc3)nn2)c(OC)c1` it was -22%; in that of `Cc1ccc(S(=O)(=O)n2cc(CN(Cc3cccc(F)c3F)S(C)(=O)=O)c3ccccc32)cc1`, -3.3%.
Take `Cc1ccc(S(=O)(=O)n2cc(CN(Cc3cn(Cc4cccc(F)c4F)nn3)C(=O)C(F)(F)F)c3ccccc32)cc1`: in the assay on 3T3-L1 [2], the IC50 (usually the concentration at which inhibition is half-maximal) turned out to be 19.1 µM. The inhibition at 20 µM in the assay with 3T3-L1 [1] stood at 31.9%.
Regarding `CC(=O)N(Cc1cn(Cc2cccc(F)c2F)nn1)Cc1cn(S(=O)(=O)c2ccc(C)cc2)c2ccccc12`, the 50% inhibitory concentration (IC50) in the assay on 3T3-L1 [2] turned out to be 9.1 µM. Further, the inhibition at 20 µM in the assay with 3T3-L1 [1] was 39.5%.
As to `O=C(N(Cc1cccc(F)c1F)Cc1cn(S(=O)(=O)c2ccc(F)cc2)c2ccccc12)C(F)(F)F`, the inhibition at 20 µM with 3T3-L1 [1] is -52.3%.
In the case of `COc1cc(Cn2cc(CN(Cc3c(-c4ccccc4)c4ccccc4n3S(=O)(=O)c3ccc(C)cc3)S(=O)(=O)c3ccc(C)cc3)nn2)cc(OC)c1OC`, the inhibition at 20 µM with 3T3-L1 [1] is -10.9%.
As for `Cc1ccc(S(=O)(=O)n2cc(CN(Cc3ccccc3)Cc3cccc(F)c3F)c3ccccc32)cc1`, the inhibition at 20 µM with 3T3-L1 [1] was -13.1%.
`COc1ccc(Cn2cc(CN(Cc3cn(S(=O)(=O)c4ccc(C)cc4)c4ccccc34)S(=O)(=O)c3ccc(C)cc3)nn2)c(OC)c1`: the inhibition at 20 µM in the assay with 3T3-L1 [1] worked out at 7.6%.
For the compound `O=S(=O)(c1ccc(F)cc1)n1cc(CNCc2cccc(F)c2F)c2ccccc21`, in the assay with 3T3-L1 [2], the IC50 turned out to be 12.4 µM. For the same compound, the inhibition at 20 µM with 3T3-L1 [1] stood at 21%.
On to `Cc1ccc(S(=O)(=O)n2cc(CN(Cc3cn(Cc4ccc(F)cc4)nn3)S(=O)(=O)c3ccccc3)c3ccccc32)cc1`, for which the inhibition at 20 µM in the assay on 3T3-L1 [1] was -21%.
With `Fc1cccc(CNCc2ccccc2)c1F`, the inhibition at 20 µM with 3T3-L1 [1] is -38.5%.
`COc1ccc(Cn2cc(CN(Cc3cn(S(=O)(=O)c4ccc(C)cc4)c4ccccc34)S(=O)(=O)c3ccc(C)cc3)nn2)cc1`: the inhibition at 20 µM in the assay on 3T3-L1 [1] turned out to be 1%.
Consider `O=S(=O)(c1ccc(F)cc1)N(Cc1cccc(F)c1F)Cc1cn(S(=O)(=O)c2ccc(F)cc2)c2ccccc12`, for which the inhibition at 20 µM in the assay with 3T3-L1 [1] was -20%.
With `CC(=O)N(Cc1cccc(F)c1F)Cc1cn(S(=O)(=O)c2ccc(F)cc2)c2ccccc12`, the IC50 in the assay on 3T3-L1 [2] stood at 10.6 µM. For the same compound, in the assay with 3T3-L1 [1], the inhibition at 20 µM stood at 25.8%.
For `Cc1ccc(S(=O)(=O)n2cc(CN(Cc3cn(Cc4ccccc4)nn3)S(=O)(=O)c3ccccc3)c3ccccc32)cc1`, in the assay on 3T3-L1 [1], the inhibition at 20 µM was -18%.
`Cc1ccc(S(=O)(=O)N(Cc2cn(Cc3ccc(F)cc3F)nn2)Cc2c(C)c3ccccc3n2S(=O)(=O)c2ccc(C)cc2)cc1`: the inhibition at 20 µM with 3T3-L1 [1] is -22%.
The same measure, in the same setting: then `Cc1ccc(S(=O)(=O)N(Cc2cccc(F)c2F)Cc2cn(S(=O)(=O)c3ccc(F)cc3)c3ccccc23)cc1`, with -35%.
In the case of `Cc1ccc(S(=O)(=O)n2cc(CN(Cc3cn(Cc4ccc(F)cc4)nn3)S(C)(=O)=O)c3ccccc32)cc1`, in the assay with 3T3-L1 [1], the inhibition at 20 µM is -19.5%.
Turning to `CC(C)OC(=O)C(C)(C)Oc1ccc(C(=O)c2ccc(Cl)cc2)cc1`, the outcome in the assay with Syrian golden hamster [3], with Syrian golden hamster [4], with Syrian golden hamster [5], in the assay with Syrian golden hamster [6], in the assay with Syrian golden hamster [7] and in the assay on Syrian golden hamster [8] was Active. Further, the result in the assay with Syrian golden hamster [9] and with Syrian golden hamster [10] was Active.
In the case of `Cc1ccc(S(=O)(=O)N(Cc2ccccc2)Cc2cccc(F)c2F)cc1`, the inhibition at 20 µM in the assay with 3T3-L1 [1] is -35.7%.
On to `O=S(=O)(c1ccc(F)cc1)N(Cc1ccccc1)Cc1cccc(F)c1F`, for which the inhibition at 20 µM with 3T3-L1 [1] is -81.9%.
`Cc1ccc(S(=O)(=O)N(Cc2cn(Cc3ccc(F)cc3F)nn2)Cc2cn(S(=O)(=O)c3ccc(C)cc3)c3ccccc23)cc1`: the inhibition at 20 µM in the assay with 3T3-L1 [1] came to 12.3%.
For `Cc1ccc(S(=O)(=O)n2cc(CNCc3cccc(F)c3F)c3ccccc32)cc1`, the IC50 in the assay on 3T3-L1 [2] is 30 µM. Further, the inhibition at 20 µM in the assay with 3T3-L1 [1] came to 46%.
For `Cc1ccc(S(=O)(=O)N(Cc2cn(Cc3ccccc3)nn2)Cc2c(C)c3ccccc3n2S(=O)(=O)c2ccc(C)cc2)cc1`, the inhibition at 20 µM in the assay with 3T3-L1 [1] was -5.9%.
Same read-out and setting: then `Cc1ccc(S(=O)(=O)n2c(CN(Cc3cn(Cc4ccc(F)cc4F)nn3)S(C)(=O)=O)c(C)c3ccccc32)cc1`, with -20.8%; and `Cc1ccc(S(=O)(=O)N(Cc2cn(Cc3ccc(F)cc3)nn2)Cc2c(-c3ccccc3)c3ccccc3n2S(=O)(=O)c2ccc(C)cc2)cc1`, with -7.6%; and `Cc1ccc(S(=O)(=O)N(Cc2cn(Cc3ccccc3)nn2)Cc2c(-c3ccccc3)c3ccccc3n2S(=O)(=O)c2ccc(C)cc2)cc1`, with 0.03%.
Turning to `Cc1ccc(S(=O)(=O)n2cc(CN(Cc3cn(Cc4cc(F)ccc4F)nn3)S(=O)(=O)c3ccccc3)c3ccccc32)cc1`, in the assay on 3T3-L1 [1], the inhibition at 20 µM is -6.5%.
`CC(=O)N(Cc1cccc(F)c1F)Cc1cn(S(=O)(=O)c2ccc(C)cc2)c2ccccc12`: in the assay on 3T3-L1 [2], the IC50 turned out to be 17.5 µM. For the same compound, the inhibition at 20 µM in the assay on 3T3-L1 [1] was determined as 57.5%.
Regarding `Cc1ccc(S(=O)(=O)N(Cc2cn(Cc3ccccc3Cl)nn2)Cc2cn(S(=O)(=O)c3ccc(C)cc3)c3ccccc23)cc1`, in the assay on 3T3-L1 [1], the inhibition at 20 µM was -4.8%.
With `Cc1ccc(S(=O)(=O)n2cc(CN(Cc3cn(Cc4cc(F)ccc4F)nn3)S(C)(=O)=O)c3ccccc32)cc1`, the inhibition at 20 µM in the assay on 3T3-L1 [1] stood at 3.4%.
As for `O=C(N(Cc1ccc(F)cc1)Cc1cccc(F)c1F)C(F)(F)F`, in the assay with 3T3-L1 [1], the inhibition at 20 µM was -39.8%.
Turning to `Fc1ccc(CNCc2cccc(F)c2F)cc1`, the inhibition at 20 µM in the assay on 3T3-L1 [1] was -53.4%.
Regarding `COc1ccc(Cn2cc(CN(Cc3cn(S(=O)(=O)c4ccc(C)cc4)c4ccccc34)S(=O)(=O)c3ccc(C)cc3)nn2)c(OC)c1OC`, in the assay on 3T3-L1 [1], the inhibition at 20 µM is -18%.
For `Fc1cccc(CNCc2c[nH]c3ccccc23)c1F`, the inhibition at 20 µM in the assay on 3T3-L1 [1] was -1.7%.
With `Cc1ccc(S(=O)(=O)N(Cc2cccc(F)c2F)Cc2cn(S(=O)(=O)c3ccc(C)cc3)c3ccccc23)cc1`, in the assay with 3T3-L1 [1], the inhibition at 20 µM was -13.9%.
`Cc1ccc(S(=O)(=O)N(Cc2cn(Cc3ccccc3)nn2)Cc2cn(S(=O)(=O)c3ccc(C)cc3)c3ccccc23)cc1`: the inhibition at 20 µM in the assay with 3T3-L1 [1] was 3.4%.
On to `Cc1ccc(S(=O)(=O)n2cc(CN(Cc3cccc(F)c3F)C(=O)C(F)(F)F)c3ccccc32)cc1`, for which, in the assay with 3T3-L1 [1], the inhibition at 20 µM is -5.5%.
